# Results reported in article PMC9285861 (Biomacromolecules, 2019).
# Read-outs that look alike come from different tables or passages of the source.
# How the values were obtained:
# Thioflavin T = type: physicochemical; conditions: 50 μM Aβ, 100 μM ThT, 37 °C, without plasma proteins, Ex/Em 440/485 nm, triplicate
# [1] = test system: SH-SY5Y neuroblastoma cells; conditions: 20 μM Aβ, 15 h, triplicate, ± SD
# dendritic cells (DCs) = assay: Blood cell association of ThT-labeled Aβ by flow cytometry, dendritic cells; type: cell-based, human; conditions: 1 h
# In short: (§1)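 Heparinised whole blood, or blood washed five times in PBS (950g, 10 min) and resuspended in serum-free RPMI 1640, given ThT-labeled test peptide oligomers or fibrils at 5, 10, 15 μM, 1 h at 4 and 37 °C, triplicate. RBCs lysed; antibody staining 1 h on ice; 1% formaldehyde fixation; flow cytometry with populations gated by CD3, CD14, CD56, CD19, Lin1/HLA-DR, SSC-A.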
# SH-SY5Y neuronal cells = conditions: 20 μM Aβ, 2 h
# [2] = test system: Human monocytic THP-1 cells; assay: LSPR immunoassay of cytokine secretion, THP-1 cells; type: cell-based; conditions: 37 °C, 2 h incubation, 5, 10, 15 μM, LSPR read-out
# granulocytes = assay: Blood cell association of ThT-labeled Aβ by flow cytometry, granulocytes; type: cell-based, human; conditions: 1 h
# In short: as §1
# monocytes = assay: Blood cell association of ThT-labeled Aβ by flow cytometry, monocytes; type: cell-based, human; conditions: 1 h, triplicate
# In short: as §1
# B cells = assay: Blood cell association of ThT-labeled Aβ by flow cytometry, B cells; type: cell-based, human; conditions: 1 h
# In short: as §1
# NK cells = assay: Blood cell association of ThT-labeled Aβ by flow cytometry, NK cells; type: cell-based, human; conditions: especially with plasma proteins, 1 h
# In short: as §1
# [3] = test system: human immune cell lines (T cells, B cells, or THP-1 cells); assay: LSPR immunoassay of cytokine secretion, immune cell lines; type: cell-based; conditions: for effect of plasma proteins on immune responses (cytokine secretion): 37 °C, human plasma versus RPMI-1640 medium, all three types of immune cells
# In short: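 Jurkat T (RPMI-1640, 200 μg/mL […], 10% FBS), EBV-transformed B lymphoblasts and THP-1 (50 μM mercaptoethanol) cells at 1 × 10^6 cells/mL in human plasma proteins or RPMI-1640 took test peptide oligomers or fibrils, 5, 10, 15 μM final, 2 h at 4 and 37 °C. TNF and IL-6 in medium measured on antibody–gold nanorod LSPR chips via calibration curves; triplicate.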
# Reverse phase HPLC = type: physicochemical; conditions: Figure S2
# T cells = assay: Blood cell association of ThT-labeled Aβ by flow cytometry, T cells; type: cell-based, human; conditions: 1 h
# In short: as §1
# [4] = 5 μM, with plasma proteins, triplicate ± SD
# [5] = 5 μM, without plasma proteins, triplicate ± SD
# [6] = 10 μM, with plasma proteins, triplicate ± SD
# [7] = 10 μM, without plasma proteins, triplicate ± SD
# [8] = 15 μM, with plasma proteins, triplicate ± SD
# [9] = 15 μM, without plasma proteins, triplicate ± SD
substance,measurement,setting,value
"AIAEGDSHVLKEGAY-MEIFDVQGHVFGGKIFRVVDLGSHNVA [Aβm, reference compound]",time to saturation phase of ThT fibrillization kinetics,Thioflavin T,~ 60 h
AIAEGDSHVLKEGAY-MEIFDVQGHVFGGKIFRVVDLGSHNVA [AβO],cytotoxicity (PI-positive cells),[1]; with plasma proteins,30 ± 2%
same,cytotoxicity (PI-positive cells),[1]; without plasma proteins,39 ± 2.6%
same,association with DCs,"dendritic cells (DCs); in the absence of plasma proteins, range over 5-15 μM",78–85%
same,association with DCs,"dendritic cells (DCs); whole blood cells (with plasma proteins), range over 5-15 μM",69–93%
same,cell membrane damage by HIM,SH-SY5Y neuronal cells; with plasma proteins,damage was reduced
same,cell membrane damage by HIM,SH-SY5Y neuronal cells; without plasma proteins,significant damage including membrane deformation and blebbing
same,"pro-inflammatory cytokine secretion (TNF, IL-6) of THP-1 cells",[2],prominent pro-inflammatory cytokine secretion
same,association with granulocytes,granulocytes; with and without plasma proteins (no considerable difference),80–90%
same,association with monocytes,"monocytes; all concentrations (5, 10, 15 μM), all conditions",90–100%
same,change of association with B cells from whole blood to washed cells,"B cells; 3 concentrations (5, 10, 15 μM)",slightly decreased
same,association with NK cells,NK cells,very low association
same,time to saturation phase of ThT fibrillization kinetics,Thioflavin T,~ 60 h
same,effect of plasma proteins on immune responses (cytokine secretion),[3],mostly promoted
same,expression of cytokines IL-6 and TNF by immune cells,"[3]; 2 h incubation, LSPR sensor",significant expression
same,hydrophobicity by RP-HPLC,Reverse phase HPLC,slightly hydrophobic
AIAEGDSHVLKEGAY-MEIFDVQGHVFGGKIFRVVDLGSHNVA [Aβf],cytotoxicity (PI-positive cells),[1]; with plasma proteins,not affected by plasma proteins
same,cytotoxicity (PI-positive cells),[1]; without plasma proteins,13%
same,association with DCs,dendritic cells (DCs); [4],11.1 ± 3.7%
same,association with DCs,dendritic cells (DCs); [5],38.2 ± 3.3%
same,association with DCs,dendritic cells (DCs); [6],35 ± 0.7%
same,association with DCs,dendritic cells (DCs); [7],69.2 ± 3.1%
same,association with DCs,dendritic cells (DCs); [8],56.5 ± 13%
same,association with DCs,dendritic cells (DCs); [9],71.2 ± 6.4%
same,cell membrane damage by HIM,SH-SY5Y neuronal cells; with plasma proteins,no damage was evident
same,cell membrane damage by HIM,SH-SY5Y neuronal cells; without plasma proteins,no damage was evident
same,association with granulocytes,granulocytes; [4],7.0 ± 2.9%
same,association with granulocytes,granulocytes; [5],11.7 ± 0.4%
same,association with granulocytes,granulocytes; [6],21.6 ± 1.2%
same,association with granulocytes,granulocytes; [7],38.5 ± 5.4%
same,association with granulocytes,granulocytes; [8],35.7 ± 2.6%
same,association with granulocytes,granulocytes; [9],51.8 ± 3.1%
same,association with monocytes,monocytes; high concentrations,60–80%
same,association with monocytes,monocytes; low concentrations,20–40%
same,association with B cells,"B cells; 10 μM, whole blood as the sentence is printed, triplicate ± SD",36.6 ± 6.0%
same,association with B cells,"B cells; 15 μM, whole blood as the sentence is printed, triplicate ± SD",57.1 ± 0.9%
same,association with B cells,"B cells; 3 concentrations (5, 10, 15 μM), washed cells as the sentence is printed",below 5%
same,association with NK cells,NK cells,no association
same,association with T cells,"T cells; 5 μM, without plasma proteins (washed blood), triplicate ± SD",5.2 ± 0.1%
same,association with T cells,"T cells; 10 μM, without plasma proteins (washed blood), triplicate ± SD",38.2 ± 3.2%
same,association with T cells,"T cells; 15 μM, without plasma proteins (washed blood), triplicate ± SD",51.8 ± 1.5%
same,association with T cells,T cells; with plasma proteins (whole blood),< 10%
same,effect of plasma proteins on immune responses (cytokine secretion),[3],overall suppressed immune responses
same,hydrophobicity by RP-HPLC,Reverse phase HPLC,varying hydrophobicity
